Here are results for one compound from PubChem BioAssay AID504495 (The Scripps Research Institute Molecular Screening Center, 2011).

In the test the target is Platelet-activating factor acetylhydrolase 2, cytoplasmic (Mus musculus) (UniProt Q8VDG7). The test is described as follows: in situ blockade of mouse PAFAH2 activity – cell-based, gel-based competitive ABPP, fluorescence, powder samples, late-stage follow-up (AID 504495). The following applies: BW5147 murine T cells, FP-Rh, 4 h, at 0.03 µM, stronger effect = higher value. Put shortly:
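Material: murine BW5147 T cells; Amount: soluble lysate protein at 1 mg/mL for probe labeling; Reagent: FP-Rh probe 2 µM; Signal: SDS-PAGE in-gel fluorescence; Benchmarks: high control DMSO-only treated cells, low control gel background; Times: cells 4 h 37 °C, probe 30 min 25 °C; Measure: % inhibition versus DMSO-treated cells.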

Platelet-activating factor acetylhydrolase 2, cytoplasmic (Mus musculus), sequence (Q8VDG7 whole entry, looked up): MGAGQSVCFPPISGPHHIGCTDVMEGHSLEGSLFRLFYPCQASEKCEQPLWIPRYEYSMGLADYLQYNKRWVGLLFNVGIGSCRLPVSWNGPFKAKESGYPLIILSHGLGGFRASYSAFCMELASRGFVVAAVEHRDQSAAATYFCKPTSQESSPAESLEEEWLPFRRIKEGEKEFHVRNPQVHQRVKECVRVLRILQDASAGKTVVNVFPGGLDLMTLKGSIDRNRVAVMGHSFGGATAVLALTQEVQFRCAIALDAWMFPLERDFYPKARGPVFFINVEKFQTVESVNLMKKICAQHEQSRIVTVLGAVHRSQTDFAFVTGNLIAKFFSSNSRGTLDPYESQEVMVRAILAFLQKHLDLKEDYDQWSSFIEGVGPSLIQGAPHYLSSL

For `O=C(N1CCCC1)n1ncc(-c2ccc(-c3ccccc3)cc2)n1`, the inhibition is 100%.
